Measurements reported in ChEMBL document CHEMBL1151869, “Discovery of novel 3,6-disubstituted 2-pyridinecarboxamide derivatives as GK activators” (Bioorg Med Chem Lett, 2009).
The source made the active and inactive calls. No cut-off for these calls is given here.

Experiments:
[1] = target: T1, Hexokinase-4 (Homo sapiens, UniProt P35557); assay: Activation of glucokinase
T1 sequence (P35557 whole entry): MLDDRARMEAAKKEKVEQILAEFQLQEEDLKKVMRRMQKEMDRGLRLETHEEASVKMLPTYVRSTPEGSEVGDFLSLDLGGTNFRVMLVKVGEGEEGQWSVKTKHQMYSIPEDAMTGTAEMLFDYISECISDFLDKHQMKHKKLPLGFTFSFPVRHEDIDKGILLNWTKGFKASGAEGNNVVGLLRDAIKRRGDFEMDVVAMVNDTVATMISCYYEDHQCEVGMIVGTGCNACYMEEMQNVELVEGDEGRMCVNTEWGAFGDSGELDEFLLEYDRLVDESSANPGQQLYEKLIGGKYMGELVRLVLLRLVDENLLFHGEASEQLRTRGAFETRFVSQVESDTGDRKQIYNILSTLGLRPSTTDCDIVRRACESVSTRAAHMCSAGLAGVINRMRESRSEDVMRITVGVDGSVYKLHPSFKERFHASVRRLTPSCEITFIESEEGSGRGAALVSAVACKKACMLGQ

[2] = Hepatic availability in rat hepatocytes; format: ADME, cell-based, Hepatocyte
[3] = Half life in rat at 1 mg/kg, iv; format: ADME, organism-based; set-up: dose 1 mg/kg, route intravenous; conditions: in vivo
[4] = Volume of distribution at steady state in rat at 1 mg/kg, iv; format: ADME, organism-based; set-up: dose 1 mg/kg, route intravenous; conditions: in vivo, read-out: Vdss
[5] = AUC (0 to infinity) in rat at 1 mg/kg, iv; format: ADME, organism-based; set-up: dose 1 mg/kg, route intravenous, time infinity; conditions: plasma
[6] = Oral bioavailability in rat at 3 mg/kg, po; format: ADME, organism-based; conditions: in vivo
[7] = Plasma clearance in rat at 1 mg/kg, iv; format: ADME, organism-based; set-up: dose 1 mg/kg, route intravenous
[8] = test system: Rattus norvegicus; assay: Reduction in plasma glucose level in overnight fasted Wistar rat at 30 mg/kg, po treated after 30 mins of glucose challenge measured after 1 to 3 hrs by oral glucose tolerance test; format: functional, organism-based; set-up: dose 30 mg/kg
In short: (§1)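 Nine-week-old male Wistar rats, fasted overnight, given oral dose (30 mpk) or vehicle (0.5% methylcellulose), then an oral glucose challenge (2 g/kg) 30 min later. Blood glucose read just before the challenge and at 30, 60, 90, 120, 150 and 210 min after; AUC taken from the glucose time course.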

[9] = test system: Rattus norvegicus; assay: Reduction in glucose AUC in overnight fasted Wistar rat at 30 mg/kg, po treated after 30 mins of glucose challenge measured after 3.5 hrs by oral glucose tolerance test; format: functional, organism-based; set-up: dose 30 mg/kg; in short: as §1
[10] = AUC (0 to infinity) in rat at 3 mg/kg, po; format: ADME, organism-based; set-up: dose 3 mg/kg, route oral, time infinity; conditions: plasma

EC50 [1]	SMILES	Fh [2]	also measured
120 nM	Cn1cnnc1Sc1ccc(Sc2ccc(F)cc2)c(C(=O)Nc2nccs2)n1	–	–
250 nM	Cc1csc(NC(=O)c2nc(Sc3nncn3C)ccc2Sc2ccc(F)cc2)n1	–	–
100 nM	Cc1cccc(Sc2ccc(Sc3nnc[nH]3)nc2C(=O)Nc2nccs2)c1	69%	–
160 nM	O=C(Nc1nccs1)c1nc(Sc2nnc[nH]2)ccc1Sc1ccc(C(F)(F)F)cc1	–	–
160 nM	COc1cccc(Sc2ccc(Sc3nnc[nH]3)nc2C(=O)Nc2nccs2)c1	–	–
120 nM	COc1ccc(Sc2ccc(Sc3nnc[nH]3)nc2C(=O)Nc2nccs2)cc1	35%	–
–	O=C(Nc1nccs1)c1nc(Sc2nnc[nH]2)ccc1Sc1ccc(F)cc1	100%	half-life [3]: 240 min; Vd [4]: 0.5 L/kg; AUC(0-inf) [5]: 4.9 µM·h; bioavailability [6]: 23%; clearance [7]: 8.8 mL/min/kg; Activity [8]: Active; Activity [9]: Active; AUC(0-inf) [10]: 3.3 µM·h

SMILES	EC50 [1]	Fh [2]	also measured
O=C(Nc1nccs1)c1nc(Sc2nnc[nH]2)ccc1Sc1cccc(F)c1	40 nM	89%	–
O=C(Nc1nccs1)c1nc(Sc2nnc[nH]2)ccc1Sc1ccccc1F	57 nM	71%	–
Cc1csc(NC(=O)c2cc(Sc3nncn3C)ccc2Sc2ccc(F)cc2)n1	970 nM	–	–
O=C(Nc1nccs1)c1nc(Sc2nnc[nH]2)ccc1Sc1ccccc1	38 nM	77%	–
